Test results as given in ChEMBL document CHEMBL5120949, “Optimization of Covalent MKK7 Inhibitors via Crude Nanomole-Scale Libraries” (J Med Chem, 2022).
Values after ≈ are worked out from the molar mass of the structure shown.

What was measured:
[1] = target: T1, Dual specificity mitogen-activated protein kinase kinase 7 (Homo sapiens) (UniProt O14733); assay: Binding affinity to N-terminal 6XHis-tagged recombinant MKK7 (117 to 423 residues) (unknown origin) assessed as protein labelling at 2 uM measured for 10 mins by LC/MS analysis relative to control
T1 sequence (whole entry): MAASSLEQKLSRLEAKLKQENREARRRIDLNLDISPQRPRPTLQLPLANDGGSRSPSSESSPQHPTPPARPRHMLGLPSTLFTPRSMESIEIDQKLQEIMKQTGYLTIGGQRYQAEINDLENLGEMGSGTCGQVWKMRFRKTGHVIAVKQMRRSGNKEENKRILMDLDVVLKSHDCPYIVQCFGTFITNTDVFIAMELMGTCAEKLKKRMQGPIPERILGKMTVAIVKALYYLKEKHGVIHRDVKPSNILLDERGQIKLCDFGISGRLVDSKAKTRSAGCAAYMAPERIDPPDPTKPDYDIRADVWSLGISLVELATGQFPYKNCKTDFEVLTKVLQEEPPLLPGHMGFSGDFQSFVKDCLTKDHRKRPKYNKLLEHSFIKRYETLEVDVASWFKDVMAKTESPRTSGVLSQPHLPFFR

[2] = Kinetic solubility of compound
[3] = Apparent permeability across apical to basolateral side in human Caco2 cells; conditions: Caco-2
[4] = Metabolic stability in human liver microsomes assessed as intrinsic clearance measured after 60 mins
[5] = Stability of the compound in human plasma assessed as parent compound remaining; format: ADME, cell-free
[6] = target: T1, Dual specificity mitogen-activated protein kinase kinase 7 (Homo sapiens); assay: Inhibition of N-terminal 6XHis-tagged recombinant MKK7 (117 to 423 residues) in human U2OS cells assessed as reduction in JNK phosphorylation level at 13.8 uM incubated for 2 hrs by ICW detection method relative to control; format: cell-based
Procedure, shortened: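 U2OS cells plated on fibronectin-coated 384-well plates, 24 h. Crude CuAAC reaction mixtures diluted in PBS and given to cells at 13.89 μM final for 2 h. 0.2 M sorbitol added 40 min before fixation. Cells fixed, permeabilized and immunostained for phospho-JNK T183/Y185. The 800 nm signal was normalized to CellTag700 and compared with control wells.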

[7] = target: T2, Dual specificity mitogen-activated protein kinase kinase 7 (Homo sapiens, UniProt O14733); assay: Inhibition of N-terminal 6XHis-tagged recombinant MKK7 (117 to 423 residues) in human U2OS assessed as reduction in c-Jun phosphorylation level incubated for 80 mins by Western blot analysis; format: cell-based
T2 sequence (O14733 whole entry): T1 sequence (whole entry)
Procedure, shortened: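 U2OS cells in six-well plates, media changed, then exposed to compound in 0.1% DMSO for 80 min. Sorbitol added to 0.2 M for 40 min. Lysates (35 μg protein) run on western blot against p-c-Jun (Ser63), with GAPDH as loading control. Bands quantified and EC50 taken from a sigmoidal dose–response fit with top fixed at 1 and bottom at 0.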

Which Activity [1] does the source give for `C=CC(=O)Nc1cc(C(=O)NCc2cn([C@@H]3CCCC[C@H]3OC)nn2)cc(-c2n[nH]c3ccccc23)c1` (racemic) here?
The Activity was over 70%.

What does the source list for `C=CC(=O)N1CCC[C@@H](n2nc(-c3cn(-c4ccc(C(C)=O)cc4)nn3)c3c(N)ncnc32)C1`?
solubility kinetic [2]: 8 µM (≈ 3.66 µg/mL); Papp A→B [3]: 200 nm/s; microsomal CLint at 1 h [4]: 154 µL/min/mg; Stability [5]: 70%; inhibition [6]: 65%

Which Activity [1] does the source give for `C=CC(=O)N1CCC[C@@H](n2nc(-c3cn(-c4ccc(Cl)cc4O)nn3)c3c(N)ncnc32)C1` here?
Its Activity is over 70%.

And the inhibition [6]?
Its inhibition is 65%.

With `C=CC(=O)Nc1cc(C(=O)NCc2cn(-c3ccccc3C)nn2)cc(-c2n[nH]c3ccccc23)c1` as the compound, how does the Activity [1] read?
Its Activity is over 70%.

And the EC50 [7]?
Its EC50 is under 3 µM.

For `C=CC(=O)Nc1cc(C(=O)NCc2cn(C3CCC3)nn2)cc(-c2n[nH]c3ccccc23)c1`, which Activity [1] is on record?
The Activity was over 70%.

For `C=CC(=O)N1CCC[C@@H](n2nc(-c3cn(-c4ccc(C(=O)OC)cc4)nn3)c3c(N)ncnc32)C1`, which Activity [1] is on record?
Its Activity is over 70%.

And the inhibition [6]?
The inhibition was 65%.

What does the source list for `C#Cc1nn([C@@H]2CCCN(C(=O)C=C)C2)c2ncnc(N)c12`?
Activity [1]: > 70%; inhibition [6]: 65%

Which Activity [1] does the source give for `C#CCNC(=O)c1cc(NC(=O)C=C)cc(-c2n[nH]c3ccccc23)c1` here?
The Activity was 2%.

Which Activity [1] does the source give for `C=CC(=O)N1CCC[C@@H](n2nc(-c3cn(-c4ccc(OC)cc4)nn3)c3c(N)ncnc32)C1` here?
The Activity was over 70%.

And the inhibition [6]?
Its inhibition is 65%.

For `C=CC(=O)N1CCC[C@@H](n2nc(-c3cn(CC(F)(F)c4ccc(Cl)cc4)nn3)c3c(N)ncnc32)C1`, which Activity [1] is on record?
Its Activity is over 70%.

And the inhibition [6]?
The inhibition was 65%.

With `C=CC(=O)Nc1cc(C(=O)NCc2cn(-c3ccc(F)c(Cl)c3)nn2)cc(-c2n[nH]c3ccccc23)c1` as the compound, how does the Activity [1] read?
The Activity was over 70%.

Which results are given for `C=CC(=O)N1CCC[C@@H](n2nc(-c3cn(CCc4ccccc4)nn3)c3c(N)ncnc32)C1`?
Activity [1]: > 70%; inhibition [6]: 65%

Which Activity [1] does the source give for `C=CC(=O)N1CCC[C@@H](n2nc(-c3cn(-c4ccc(CO)c(F)c4)nn3)c3c(N)ncnc32)C1` here?
Its Activity is over 70%.

What about the inhibition [6] of the same compound?
The inhibition was 65%.

Which Activity [1] does the source give for `C=CC(=O)N1CCC[C@@H](n2nc(-c3cn(-c4ccc(Br)cc4)nn3)c3c(N)ncnc32)C1` here?
The Activity was over 70%.

What about the inhibition [6] of the same compound?
The inhibition was 65%.

Which inhibition [6] does the source give for `C=CC(=O)N1CCC[C@@H](n2nc(-c3cn(CC(F)(F)c4ccccc4)nn3)c3c(N)ncnc32)C1` here?
The inhibition was 65%.

Which results are given for `C=CC(=O)N1CCC[C@@H](n2nc(-c3cn(-c4cc(Br)ccc4O)nn3)c3c(N)ncnc32)C1`?
Activity [1]: > 70%; EC50 [7]: > 0.9 µM; inhibition [6]: 65%

Which results are given for `C=CC(=O)N1CCC[C@@H](n2nc(-c3cn(C[C@H](O)c4ccc(Br)cc4)nn3)c3c(N)ncnc32)C1`?
Activity [1]: > 70%; inhibition [6]: 65%
